Measured values reported in article PMC4624265 (Nuclear medicine and biology, 2015).
pIC50: −log10 of the molar value.

Experiments:
PSMA [1] = target: T1, PSMA (Homo sapiens, UniProt Q04609); assay: PSMA inhibition assay; assay type: biochemical
PSMA [2] = target: T1, PSMA; assay: Reversibility assay; assay type: biochemical
[3] = system: mice bearing CWR22Rv1 tumor xenografts; assay: Ex vivo biodistribution in CWR22Rv1 tumor-bearing mice; conditions: indicated by insignificant bone uptake
Summary of the method: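 Male athymic NCr-nu/nu mice carried CWR22Rv1 xenografts (about 10^6 cells in 50/50 complete medium/matrigel, right shoulder), used 4–5 weeks after implantation. Under isoflurane, HPLC-purified radiotracer (35–40 μCi in saline) was given by tail vein. For blocking, 250 μg of the PSMA inhibitor in saline was given 1 h before tracer, 4 h group only. Mice were euthanized at 1 h or 4 h, n = 4. Blood was taken by cardiac puncture; organs were weighed and gamma-counted. %ID/g was calculated against standards; two-tailed t-test, p<0.05.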

T1 sequence (Q04609 whole entry): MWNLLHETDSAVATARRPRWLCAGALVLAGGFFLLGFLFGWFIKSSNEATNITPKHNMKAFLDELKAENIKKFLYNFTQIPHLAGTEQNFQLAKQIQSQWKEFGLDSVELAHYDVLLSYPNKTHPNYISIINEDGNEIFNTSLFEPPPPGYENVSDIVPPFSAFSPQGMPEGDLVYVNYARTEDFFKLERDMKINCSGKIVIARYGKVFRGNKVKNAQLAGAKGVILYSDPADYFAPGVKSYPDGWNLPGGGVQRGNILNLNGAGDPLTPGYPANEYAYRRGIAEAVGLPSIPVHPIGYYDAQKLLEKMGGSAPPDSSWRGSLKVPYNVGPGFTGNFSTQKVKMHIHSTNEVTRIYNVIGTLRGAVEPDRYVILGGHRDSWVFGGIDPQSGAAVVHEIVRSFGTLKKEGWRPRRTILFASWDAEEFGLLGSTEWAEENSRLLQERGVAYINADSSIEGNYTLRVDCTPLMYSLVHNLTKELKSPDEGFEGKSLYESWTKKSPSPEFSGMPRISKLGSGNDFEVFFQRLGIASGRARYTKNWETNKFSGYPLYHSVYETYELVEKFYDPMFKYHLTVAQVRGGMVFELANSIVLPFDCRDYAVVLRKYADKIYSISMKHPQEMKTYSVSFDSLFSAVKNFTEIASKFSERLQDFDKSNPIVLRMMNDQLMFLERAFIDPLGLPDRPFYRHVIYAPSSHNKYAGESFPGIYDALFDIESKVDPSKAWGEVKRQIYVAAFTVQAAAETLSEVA

pIC50 (PSMA [1]) | SMILES | Mode of binding to PSMA (PSMA [2]) | Defluorination in vivo [3]
7.72 | NCCCCCC(=O)N[C@@H](CCC(=O)N[C@H](CCCOP(=O)(O)NC(CCC(=O)O)C(=O)O)C(=O)O)C(=O)O (stereo partly drawn) [compound 3, 2-(((S)-((4R)-4-(4-(6-aminohexanamido)-4-carboxybutanamido)-4-carboxybut-oxy) (hydroxy)phosphoryl)amino)pentanedioic acid] | irreversible | –
– | O=C(O)CCC(NP(=O)(O)OCCC[C@@H](NC(=O)CC[C@H](NC(=O)CCCCCNC(=O)c1ccc(F)cc1)C(=O)O)C(=O)O)C(=O)O (stereo partly drawn) [compound 5, 2-(((S)-((4R)-4-carboxy-4-(4-carboxy-4-(6-(4-fluorobenzamido)hexanamido)butanamido)butoxy)(hydroxy)phosphoryl)amino) pentanedioic acid] | irreversible | no defluorination
